Reference: ChEMBL document CHEMBL1123345, “2-Alkyl-substituted 1,1-bis(4-acetoxyphenyl)-2-phenylethenes. Estrogen receptor affinity, estrogenic and antiestrogenic properties, and mammary tumor inhibiting activity” (1986)

target: T1, Estrogen receptor (Mus musculus) (UniProt O08537+P19785); test: Estrogenic effect in uterotrophic assay in immature mice at 1 ug dose; type: functional
How it was run: (§1)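 Immature female NMRI mice (10–12 g, 20 days old, 10 per group) injected sc daily for 3 days with compound in olive oil (0.1 mL/mouse), dose per animal per day. Uteri removed 24 h after last dose, Bouin-fixed, dried, weighed. Effect = uterus dry weight (mg)/body weight (g) × 100. Activity = (E_T − E_V)/(E_S − E_V) × 100, with estrone 0.4 μg standard as 100%.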

T1 sequence (O08537 whole entry, looked up): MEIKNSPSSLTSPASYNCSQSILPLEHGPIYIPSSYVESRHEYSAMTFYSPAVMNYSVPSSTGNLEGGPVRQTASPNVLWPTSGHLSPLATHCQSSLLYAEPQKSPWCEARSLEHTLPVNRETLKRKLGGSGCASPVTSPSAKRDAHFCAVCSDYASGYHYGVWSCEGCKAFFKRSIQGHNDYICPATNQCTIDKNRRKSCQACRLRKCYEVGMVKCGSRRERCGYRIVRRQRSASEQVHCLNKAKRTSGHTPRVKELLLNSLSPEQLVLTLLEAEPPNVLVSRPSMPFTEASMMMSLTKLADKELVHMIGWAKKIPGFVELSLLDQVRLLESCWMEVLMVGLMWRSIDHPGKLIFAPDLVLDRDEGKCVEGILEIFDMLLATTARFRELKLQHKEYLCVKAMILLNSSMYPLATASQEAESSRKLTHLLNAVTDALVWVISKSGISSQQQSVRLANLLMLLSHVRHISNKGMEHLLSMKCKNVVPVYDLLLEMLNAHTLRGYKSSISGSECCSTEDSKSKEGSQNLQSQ
T1 sequence (P19785 whole entry, looked up): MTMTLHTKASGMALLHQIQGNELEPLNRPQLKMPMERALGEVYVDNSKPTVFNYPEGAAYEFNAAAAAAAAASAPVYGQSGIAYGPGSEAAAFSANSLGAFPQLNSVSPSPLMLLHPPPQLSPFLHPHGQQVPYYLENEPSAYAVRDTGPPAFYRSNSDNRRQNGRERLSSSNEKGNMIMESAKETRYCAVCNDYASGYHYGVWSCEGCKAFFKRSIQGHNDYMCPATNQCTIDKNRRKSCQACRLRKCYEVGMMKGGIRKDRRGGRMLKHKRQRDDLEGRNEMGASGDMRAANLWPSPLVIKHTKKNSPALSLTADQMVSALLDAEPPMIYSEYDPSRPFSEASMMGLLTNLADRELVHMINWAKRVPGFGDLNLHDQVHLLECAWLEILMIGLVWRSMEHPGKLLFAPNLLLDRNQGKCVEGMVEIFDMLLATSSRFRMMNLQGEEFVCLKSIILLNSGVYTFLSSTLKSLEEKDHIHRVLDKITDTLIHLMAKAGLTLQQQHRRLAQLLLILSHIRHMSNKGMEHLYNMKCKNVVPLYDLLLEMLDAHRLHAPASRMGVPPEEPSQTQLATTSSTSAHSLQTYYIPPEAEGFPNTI

SMILES | Activity
CCC1(c2ccccc2)OC1(c1ccc(OC(C)=O)cc1)c1ccc(OC(C)=O)cc1 (stereo not drawn) | 2
CC(=O)Oc1ccc(C(=Cc2ccccc2)c2ccc(OC(C)=O)cc2)cc1 | 11
CC(=O)Oc1ccc(C(=C(CC(F)(F)F)c2ccccc2)c2ccc(OC(C)=O)cc2)cc1 | 62
CCC(=C(c1ccc(OC(C)=O)cc1)c1ccc(OC(C)=O)cc1)c1ccccc1 | 37

Other lines, results leading:

Activity | SMILES
31 | CCCC(=C(c1ccc(OC(C)=O)cc1)c1ccc(OC(C)=O)cc1)c1ccccc1
17 | CCC(c1ccccc1)C(c1ccc(OC(C)=O)cc1)c1ccc(OC(C)=O)cc1 (stereo not drawn)
125 | CC(=O)Oc1ccc(C(=C(C)c2ccccc2)c2ccc(OC(C)=O)cc2)cc1
60 | CC(=O)Oc1ccc(C(=C(c2ccccc2)C(C)C)c2ccc(OC(C)=O)cc2)cc1

target: T1, Estrogen receptor (Mus musculus); test: Anti-estrogenic effect in uterotrophic assay in immature mice at 25 ug dose; type: functional
How it was run: (§2)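 Immature female NMRI mice (10–12 g, 20 days old, 10 per group) given test compound sc daily for 3 days in olive oil (0.1 mL/mouse), dose per animal per day, with estrone stimulating uterine growth. Uteri removed 24 h after last injection, Bouin-fixed, dried and weighed. Read-out is % inhibition of estrone-stimulated uterine growth.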

inhibition | SMILES
0% | CCC1(c2ccccc2)OC1(c1ccc(OC(C)=O)cc1)c1ccc(OC(C)=O)cc1 (stereo not drawn)

target: T1, Estrogen receptor (Mus musculus); test: Anti-estrogenic effect in uterotrophic assay in immature mice at 5 ug dose; type: functional; how it was run: as §2

SMILES | inhibition
CCC1(c2ccccc2)OC1(c1ccc(OC(C)=O)cc1)c1ccc(OC(C)=O)cc1 (stereo not drawn) | 5%
CC(=O)Oc1ccc(C(=Cc2ccccc2)c2ccc(OC(C)=O)cc2)cc1 | 0%
CCC(=C(c1ccc(OC(C)=O)cc1)c1ccc(OC(C)=O)cc1)c1ccccc1 | 0%

The remaining lines, values ahead:

inhibition | SMILES
0% | CCCC(=C(c1ccc(OC(C)=O)cc1)c1ccc(OC(C)=O)cc1)c1ccccc1
0% | CCC(c1ccccc1)C(c1ccc(OC(C)=O)cc1)c1ccc(OC(C)=O)cc1 (stereo not drawn)
0% | CC(=O)Oc1ccc(C(=C(c2ccccc2)C(C)C)c2ccc(OC(C)=O)cc2)cc1

target: T1, Estrogen receptor (Mus musculus); test: Anti-estrogenic effect in uterotrophic assay in immature mice at 1.0 ug dose; type: functional; how it was run: as §2

SMILES | inhibition
CCC1(c2ccccc2)OC1(c1ccc(OC(C)=O)cc1)c1ccc(OC(C)=O)cc1 (stereo not drawn) | 23%
CC(=O)Oc1ccc(C(=Cc2ccccc2)c2ccc(OC(C)=O)cc2)cc1 | 26%
CC(=O)Oc1ccc(C(=C(CC(F)(F)F)c2ccccc2)c2ccc(OC(C)=O)cc2)cc1 | 0%
CCC(=C(c1ccc(OC(C)=O)cc1)c1ccc(OC(C)=O)cc1)c1ccccc1 | 0%

Results, then the compound that gave them:

inhibition | SMILES
19% | CCCC(=C(c1ccc(OC(C)=O)cc1)c1ccc(OC(C)=O)cc1)c1ccccc1
27% | CCC(c1ccccc1)C(c1ccc(OC(C)=O)cc1)c1ccc(OC(C)=O)cc1 (stereo not drawn)
0% | CC(=O)Oc1ccc(C(=C(c2ccccc2)C(C)C)c2ccc(OC(C)=O)cc2)cc1

target: T1, Estrogen receptor (Mus musculus); test: In vivo inhibition of uterine growth in hormone-dependent MXT mammary tumor bearing mice; type: functional, organism-based
How it was run: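 MXT tumor-bearing BDF1 mice dosed sc 3 times weekly for 6 weeks in olive oil at doses equimolar to 3 × 8 mg/kg per week. Uterotrophic effect measured at end of therapy. T/C % = treated/solvent-control uterotrophic effect × 100, mean of 10 animals. U test (Wilcoxon, Mann, Whitney), α ≤ 0.05.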

SMILES | T/C
CCC1(c2ccccc2)OC1(c1ccc(OC(C)=O)cc1)c1ccc(OC(C)=O)cc1 (stereo not drawn) | 77.9%
CC(=O)Oc1ccc(C(=Cc2ccccc2)c2ccc(OC(C)=O)cc2)cc1 | 54.8%
CC(=O)Oc1ccc(C(=C(CC(F)(F)F)c2ccccc2)c2ccc(OC(C)=O)cc2)cc1 | 128%
CCC(=C(c1ccc(OC(C)=O)cc1)c1ccc(OC(C)=O)cc1)c1ccccc1 | 124%

Now from value to compound:

T/C | SMILES
93.3% | CCCC(=C(c1ccc(OC(C)=O)cc1)c1ccc(OC(C)=O)cc1)c1ccccc1
73.7% | CCC(c1ccccc1)C(c1ccc(OC(C)=O)cc1)c1ccc(OC(C)=O)cc1 (stereo not drawn)
120% | CC(=O)Oc1ccc(C(=C(C)c2ccccc2)c2ccc(OC(C)=O)cc2)cc1
128% | CC(=O)Oc1ccc(C(=C(c2ccccc2)C(C)C)c2ccc(OC(C)=O)cc2)cc1

tested on: Mus musculus; test: In vivo inhibition of hormone-dependent MXT mammary tumor in mice; type: functional
How it was run: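 BDF1 mice bearing transplanted hormone-dependent MXT mammary tumor (line 3.2). From day 1 after transplantation, compounds given sc 3 times weekly in olive oil (0.1 mL/mouse) for 6 weeks, at doses equimolar to 3 × 8 mg/kg per week. Tumors excised, washed in 0.9% NaCl, blotted, weighed. T/C % = treated/solvent-control tumor weight × 100, mean of 10 animals. Mann–Whitney–Wilcoxon U test, α ≤ 0.05.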

SMILES | T/C
CCC1(c2ccccc2)OC1(c1ccc(OC(C)=O)cc1)c1ccc(OC(C)=O)cc1 (stereo not drawn) | 78.9%
CC/C(=C(\c1ccccc1)c1ccc(OCCN(C)C)cc1)c1ccccc1 [TAMOXIFEN] | 9.8%
CCCC(=C(c1ccc(OC(C)=O)cc1)c1ccc(OC(C)=O)cc1)c1ccccc1 | 61.1%
CC(=O)Oc1ccc(C(=Cc2ccccc2)c2ccc(OC(C)=O)cc2)cc1 | 64.3%
CC(=O)Oc1ccc(C(=C(CC(F)(F)F)c2ccccc2)c2ccc(OC(C)=O)cc2)cc1 | 43.1%
CCC(=C(c1ccc(OC(C)=O)cc1)c1ccc(OC(C)=O)cc1)c1ccccc1 | 0.4%
CCC(c1ccccc1)C(c1ccc(OC(C)=O)cc1)c1ccc(OC(C)=O)cc1 (stereo not drawn) | 69.1%
CC(=O)Oc1ccc(C(=C(C)c2ccccc2)c2ccc(OC(C)=O)cc2)cc1 | 0.3%
CC(=O)Oc1ccc(C(=C(c2ccccc2)C(C)C)c2ccc(OC(C)=O)cc2)cc1 | 0.2%

target: T1, Estrogen receptor (Mus musculus); test: Estrogenic effect in uterotrophic assay in immature mice at 25 ug dose; type: functional; how it was run: as §1

SMILES | Activity
CCC1(c2ccccc2)OC1(c1ccc(OC(C)=O)cc1)c1ccc(OC(C)=O)cc1 (stereo not drawn) | 33
CC(=O)Oc1ccc(C(=Cc2ccccc2)c2ccc(OC(C)=O)cc2)cc1 | 99
CC(=O)Oc1ccc(C(=C(CC(F)(F)F)c2ccccc2)c2ccc(OC(C)=O)cc2)cc1 | 108
CCC(=C(c1ccc(OC(C)=O)cc1)c1ccc(OC(C)=O)cc1)c1ccccc1 | 98

Continued, values first:

Activity | SMILES
90 | CCCC(=C(c1ccc(OC(C)=O)cc1)c1ccc(OC(C)=O)cc1)c1ccccc1
79 | CCC(c1ccccc1)C(c1ccc(OC(C)=O)cc1)c1ccc(OC(C)=O)cc1 (stereo not drawn)
83 | CC(=O)Oc1ccc(C(=C(C)c2ccccc2)c2ccc(OC(C)=O)cc2)cc1
100 | CC(=O)Oc1ccc(C(=C(c2ccccc2)C(C)C)c2ccc(OC(C)=O)cc2)cc1

target: T1, Estrogen receptor (Mus musculus); test: Estrogenic effect in uterotrophic assay in immature mice at 5 ug dose; type: functional; how it was run: as §1

SMILES | Activity
CCC1(c2ccccc2)OC1(c1ccc(OC(C)=O)cc1)c1ccc(OC(C)=O)cc1 (stereo not drawn) | 2
CC(=O)Oc1ccc(C(=Cc2ccccc2)c2ccc(OC(C)=O)cc2)cc1 | 13
CC(=O)Oc1ccc(C(=C(CC(F)(F)F)c2ccccc2)c2ccc(OC(C)=O)cc2)cc1 | 140
CCC(=C(c1ccc(OC(C)=O)cc1)c1ccc(OC(C)=O)cc1)c1ccccc1 | 72

More lines, now with the values ahead:

Activity | SMILES
42 | CCCC(=C(c1ccc(OC(C)=O)cc1)c1ccc(OC(C)=O)cc1)c1ccccc1
42 | CCC(c1ccccc1)C(c1ccc(OC(C)=O)cc1)c1ccc(OC(C)=O)cc1 (stereo not drawn)
108 | CC(=O)Oc1ccc(C(=C(C)c2ccccc2)c2ccc(OC(C)=O)cc2)cc1
87 | CC(=O)Oc1ccc(C(=C(c2ccccc2)C(C)C)c2ccc(OC(C)=O)cc2)cc1

target: T1, Estrogen receptor (Mus musculus); test: Estrogenic effect in uterotrophic assay in immature mice at 100 ug dose; type: functional; how it was run: as §1

SMILES | Activity
CCC1(c2ccccc2)OC1(c1ccc(OC(C)=O)cc1)c1ccc(OC(C)=O)cc1 (stereo not drawn) | 60
CC(=O)Oc1ccc(C(=Cc2ccccc2)c2ccc(OC(C)=O)cc2)cc1 | 116
CC(=O)Oc1ccc(C(=C(CC(F)(F)F)c2ccccc2)c2ccc(OC(C)=O)cc2)cc1 | 86
CCC(=C(c1ccc(OC(C)=O)cc1)c1ccc(OC(C)=O)cc1)c1ccccc1 | 107

The next lines start with the values.

Activity | SMILES
114 | CCCC(=C(c1ccc(OC(C)=O)cc1)c1ccc(OC(C)=O)cc1)c1ccccc1
83 | CCC(c1ccccc1)C(c1ccc(OC(C)=O)cc1)c1ccc(OC(C)=O)cc1 (stereo not drawn)
78 | CC(=O)Oc1ccc(C(=C(C)c2ccccc2)c2ccc(OC(C)=O)cc2)cc1
117 | CC(=O)Oc1ccc(C(=C(c2ccccc2)C(C)C)c2ccc(OC(C)=O)cc2)cc1
